Data set [1] has as its system K562/Adr. Briefly: Antiproliferative activity against human K562/ADR cells after 72 hrs by MTT assay. In kind it is functional, cell-based. The method, boiled down:
(§1)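 Cells seeded and dosed in triplicate for 72 h. Suspension lines (HL-60, K-562, K562/ADR, HL-60/MX2) were read by MTT: 5 mg/mL MTT stock added, 4 h at 37 °C, formazan dissolved in 10% SDS/5% isobutanol/10 mM HCl, A570. Adherent lines were read by SRB: fixed with cold 10% TCA, stained with 0.4% SRB in 1% acetic acid, A540. IC50 from four-parameter logistic fit; mean of ≥3 independent experiments.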

The test system of data set [2] is K562. The data set can be described thus: Antiproliferative activity against human K562 cells after 72 hrs by MTT assay. In kind it is functional, cell-based. The settings on record: K562, 72 h. The method, boiled down:
as §1
A general note: Tetrazolium dyes change colour on reduction, which living cells bring about.

A short description of data set [3]: Resistance factor, ratio of IC50 for human K562/ADR cells to IC50 for human K562 cells. In kind it is functional. The method, boiled down:
(§2)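 72 h treatment in triplicate; suspended lines (HL-60, K-562, K562/ADR, HL-60/MX2) read by MTT (4 h, SDS/isobutanol/HCl solubilization, 570 nm); adherent KB and KB/VCR (MEM, 10% FBS) by SRB after TCA fixation (540 nm); IC₅₀ by four-parameter logistic fit, mean of ≥3 independent experiments.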

The subject of data set [4] is A549. The data set can be described thus: Antiproliferative activity against human A549 cells assessed as reduction in viability after 72 hrs by SRB assay. The note with it: A549, 72 h. In kind it is functional, cell-based. The procedure, abridged:
as §1
(The SRB assay estimates cell density from bound dye.)

Data set [5] relates to Bel-7402. The data set can be described thus: Antiproliferative activity against human Bel7402 cells assessed as reduction in viability after 72 hrs by SRB assay. In kind it is functional, cell-based. The note with it: Bel-7402, 72 h. The procedure, abridged:
as §1

The subject of data set [6] is HL60/MX2. The data set can be described thus: Antiproliferative activity against human HL60/MX2 cells after 72 hrs by MTT assay. In kind it is functional, cell-based. The note with it: HL60/MX2, 72 h. The procedure, abridged:
as §1

Data set [7] can be described thus: Resistance factor, ratio of IC50 for human HL60/MX2 cells to IC50 for human HL60 cells. In kind it is functional. The procedure, abridged: as §2
In data set [8] the test system is HL-60. Briefly: Antiproliferative activity against human HL60 cells after 72 hrs by MTT assay. In kind it is functional, cell-based. The note with it: HL-60, 72 h. The method, boiled down:
as §1

The nature of data set [9]: Cytotoxicity against Sprague-Dawley rat primary neuronal cells assessed as reduction in cell viability at 300 nM after 24 hrs by MTT assay. In kind it is cell-based. The settings on record: read-out: INH.
For data set [10], the system named is MRC5. Briefly: Antiproliferative activity against human MRC5 cells assessed as reduction in viability after 72 hrs by SRB assay. In kind it is cell-based. The settings on record: MRC5, 72 h. The procedure, abridged:
as §1

Data set [11] can be described thus: Selectivity ratio of IC50 for human MRC9 cells to IC50 for human A549 cells. The method, boiled down:
(§3)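 SRB assay: A549 (F-12, 10% FBS) and MRC-5/MRC-9 (EMEM, 10% FBS) treated in triplicate 72 h, fixed with ice-cold 10% TCA, stained with 0.4% SRB in 1% acetic acid, absorbance 540 nm; IC₅₀ by four-parameter logistic fit, mean of ≥3 independent experiments.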

A short description of data set [12]: Selectivity ratio of IC50 for human MRC5 cells to IC50 for human A549 cells. The method, boiled down:
as §3

Data set [13] can be described thus: Cytotoxicity against Sprague-Dawley rat primary neuronal cells assessed as reduction in cell viability after 24 hrs by MTT assay. In kind it is cell-based.
Data set [14] concerns L02. The data set can be described thus: Antiproliferative activity against human LO2 cells assessed as reduction in viability after 72 hrs by SRB assay. In kind it is cell-based. The settings on record: L02, 72 h. The method, boiled down: as §1
Data set [15] can be described thus: Antiproliferative activity against human MRC9 cells assessed as reduction in viability after 72 hrs by SRB assay. In kind it is cell-based. The note with it: MRC9, 72 h. The method, boiled down:
as §1

Data set [16] is described as follows: Antiproliferative activity against human KB/VCR cells after 72 hrs by SRB assay. In kind it is functional, cell-based. The method, boiled down:
as §1

For data set [17], the system named is KB. The data set can be described thus: Antiproliferative activity against human KB cells after 72 hrs by SRB assay. In kind it is functional, cell-based. The method, boiled down: as §1
Data set [18] can be described thus: Resistance factor, ratio of IC50 for human KB/VCR cells to IC50 for human KB cells. In kind it is functional. The procedure, abridged:
as §2

By IC50 is commonly meant the midpoint of a concentration-inhibition curve.

On to `COc1cccc2c1C(=O)c1c(O)c3c(c(O)c1C2=O)C[C@@](O)(C(=O)CO)C[C@@H]3O[C@H]1C[C@H](N)[C@H](O)[C@H](C)O1.Cl` [DOXORUBICIN HYDROCHLORIDE], for which the figures for the IC50 in data set [1] and in data set [2] were 3310 nM and 77.7 nM, respectively. For the same molecule, the “Ratio IC50” value in [3] came to 42.6.
Regarding `COc1cc2c3c(c4ccc(OCC#N)cc4c2cc1OC)CN1CCCCC1C3` (racemic), the figures for the IC50 in [4] and in data set [5] were 1 to 3 nM and 2.2 to 6 nM, respectively.
For `COc1cc2c3c(c4ccc(OC(=O)c5cccs5)cc4c2cc1OC)CN1CCCCC1C3` (centres undefined), in that order: 115 nM and 79 nM.
As to `COc1cc2c3c(c4ccc(OC(=O)c5cccnc5)cc4c2cc1OC)CN1CCCCC1C3` (centres undefined), the IC50 in data set [4] was found to be 277 nM; in data set [5], 238 nM.
Turning to `COc1cc2c3c(c4ccc(O)cc4c2cc1OC)CN1CCCCC1C3O` (racemic), the IC50 came to 12 nM in data set [4] and 8 nM in data set [5].
For `C#CCOc1ccc2c3c(c4cc(OC)c(OC)cc4c2c1)CC1CCCCN1C3` (centres undefined), in that order: 30 nM and 33 nM.
For `COc1cc2c3c(c4ccc(O)cc4c2cc1OC)CN1CCCC[C@H]1C3`, in that order: 182 nM and 320 nM.
With `Cl.Cl.O=C1c2c(O)ccc(O)c2C(=O)c2c(NCCNCCO)ccc(NCCNCCO)c21` [MITOXANTRONE HYDROCHLORIDE], the IC50 in [6] was 351 nM; in data set [8] it was 7.2 nM. Besides, the “Ratio IC50” value in [7] was 48.7.
With `COc1cc2c3c(c4ccc(OCC(N)=O)cc4c2cc1OC)CN1CCCCC1C3` (centres undefined), the IC50 is 16 nM in [4] and 14 nM in data set [5].
`COc1cc2c3c(c4ccc(OCC#N)cc4c2cc1OC)CN1CCCC[C@@H]1C3`: the IC50 in data set [4] amounted to 0.8 nM; in [10], 3.2 nM; in data set [5], 2.4 nM; in data set [14], 3.9 nM; in data set [15], 2.7 nM. In addition, the cytotoxicity at 24 h, 0.3 µM in [9] is 50%. Besides, the “Ratio IC50” value in data set [11] and in [12] was 3 - 4 each time. Also, the “inhibition (INH)” value in [13] is “Dose-dependent effect”.
With `COc1cc2c3c(c4ccc(OC(=O)C5CCCCC5)cc4c2cc1OC)CN1CCCCC1C3` (centres undefined), the IC50 in data set [4] was 191 nM; in data set [5], 115 nM.
Regarding `COc1cc2c3c(c4ccc(OC(C)=O)cc4c2cc1OC)CN1CCCCC1C3` (centres undefined), the IC50 in [4] came to 22 nM; in [5], 23 nM.
For `COc1cc2c3c(c4ccc(OC(=O)C5CC5)cc4c2cc1OC)CN1CCCCC1C3` (centres undefined), in that order: 30 nM and 29 nM.
On to `COc1cc2c3c(c4ccc(OCC#N)cc4c2cc1OC)CN1CCCC[C@H]1C3`, for which the IC50 in [4] was found to be 12.9 nM; in [5], 25.8 nM.
Consider `COc1cc2c3c(c4ccc(OC(=O)C(C)(C)C)cc4c2cc1OC)CN1CCCCC1C3` (centres undefined), for which the IC50 in data set [4] was found to be 103 nM; in data set [5], 136 nM.
For `COc1cc2c3c(c4ccc(O)cc4c2cc1OC)CN1CCCCC1C3` (racemic), in that order: 1.2 to 2.9 nM and 3.4 to 3.5 nM.
Consider `CC[C@]1(O)C[C@H]2CN(CCc3c([nH]c4ccccc34)[C@@](C(=O)OC)(c3cc4c(cc3OC)N(C=O)[C@H]3[C@@](O)(C(=O)OC)[C@H](OC(C)=O)[C@]5(CC)C=CCN6CC[C@]43[C@@H]65)C2)C1` [VINCRISTINE], for which the IC50 was 239 nM in data set [16] and 0.2 nM in [17]. Moreover, the “Ratio IC50” value in data set [18] was found to be 1193.5.
Take `COc1cc2c3c(c4ccc(OC(=O)c5ccco5)cc4c2cc1OC)CN1CCCCC1C3` (centres undefined): the IC50 in [4] was 52 nM; in [5], 59 nM.
For `COc1cc2c3c(c4ccc(OCCOC(=O)[C@H](C)N)cc4c2cc1OC)CN1CCCCC1C3` (some centres undefined), in that order: 49 nM and 47 nM.
For `COc1cc2c3c(c4ccc(OC(=O)c5cccc6nnsc56)cc4c2cc1OC)CN1CCCCC1C3` (centres undefined), in that order: 29 nM and 20 nM.
As to `COc1cc2c3c(c4ccc(OCc5ccccc5)cc4c2cc1OC)CN1CCCCC1C3O` (racemic), the IC50 in [4] was 1530 nM; in data set [5], 917 nM.
For `CCOC(=O)COc1ccc2c3c(c4cc(OC)c(OC)cc4c2c1)CC1CCCCN1C3` (centres undefined), in that order: 458 nM and 411 nM.

The record behind these values is ChEMBL document CHEMBL4049418, “6-OH-Phenanthroquinolizidine Alkaloid and Its Derivatives Exert Potent Anticancer Activity by Delaying S Phase Progression” (J Med Chem, 2017).
